Experiments:
[1] = molecular target: T1, Progesterone receptor (Homo sapiens, UniProt P06401); assay: Agonistic activity to the human progesterone receptor (hPR)assayed in CV-1 cells in cotransfection assay.; format: functional, cell-based
T1 sequence (P06401 whole entry): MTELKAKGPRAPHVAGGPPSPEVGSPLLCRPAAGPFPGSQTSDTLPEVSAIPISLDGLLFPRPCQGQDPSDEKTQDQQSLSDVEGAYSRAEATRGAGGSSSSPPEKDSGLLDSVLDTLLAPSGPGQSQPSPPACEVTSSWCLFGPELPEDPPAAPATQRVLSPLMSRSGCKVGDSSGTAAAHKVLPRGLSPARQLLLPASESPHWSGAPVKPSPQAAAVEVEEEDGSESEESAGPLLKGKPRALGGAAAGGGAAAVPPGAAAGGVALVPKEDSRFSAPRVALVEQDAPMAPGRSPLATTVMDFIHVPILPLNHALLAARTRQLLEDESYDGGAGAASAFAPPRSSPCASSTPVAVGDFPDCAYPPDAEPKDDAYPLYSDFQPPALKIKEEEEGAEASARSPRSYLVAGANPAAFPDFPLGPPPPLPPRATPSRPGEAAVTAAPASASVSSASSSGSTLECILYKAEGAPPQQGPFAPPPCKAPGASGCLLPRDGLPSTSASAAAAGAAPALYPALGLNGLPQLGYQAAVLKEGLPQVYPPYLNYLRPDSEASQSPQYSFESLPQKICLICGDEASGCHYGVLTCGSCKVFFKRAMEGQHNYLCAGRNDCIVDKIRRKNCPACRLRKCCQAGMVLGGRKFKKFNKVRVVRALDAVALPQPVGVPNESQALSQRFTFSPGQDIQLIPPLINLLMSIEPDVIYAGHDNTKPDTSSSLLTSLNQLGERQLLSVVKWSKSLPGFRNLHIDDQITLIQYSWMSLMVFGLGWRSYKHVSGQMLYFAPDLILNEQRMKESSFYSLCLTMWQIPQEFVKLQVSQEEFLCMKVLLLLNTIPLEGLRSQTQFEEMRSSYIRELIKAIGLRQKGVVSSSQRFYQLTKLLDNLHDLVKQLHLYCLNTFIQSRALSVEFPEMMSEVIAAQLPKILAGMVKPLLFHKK

[2] = molecular target: T2, Progesterone receptor (Homo sapiens) (UniProt P06401); assay: Agonist efficacy for human progesterone receptor (hPR) was compared to that of progesterone (100%); format: functional
T2 sequence (whole entry): T1 sequence (P06401 whole entry)
Method in brief: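 Cotransfection assay in CV-1 cells transiently transfected by calcium phosphate coprecipitation with hPR plasmid, MTV-LUC reporter, pRS-β-Gal and filler DNA. Full dose–response curves from 10^-12 to 10^-5 M were run. […] Values are the mean of at least three experiments with triplicate determinations, or of two experiments, or a single experiment.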

[3] = molecular target: T2, Progesterone receptor (Homo sapiens); assay: Human progesterone receptor (hPR) antagonist efficacy was determined as a function (%) of maximal inhibition of progesterone at EC50 value.; format: functional
Method in brief: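 hPR antagonist-mode cotransfection in CV-1 cells transiently transfected by calcium phosphate coprecipitation with hPR plasmid, MTV-LUC reporter, pRS-β-Gal and filler DNA. […] Values come from one, two, or at least three experiments in triplicate.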

[4] = molecular target: T1, Progesterone receptor; assay: The binding affinity on Human progesterone receptor (hPR-A) using progesterone as radioligand.
[5] = molecular target: T1, Progesterone receptor; assay: Antagonistic activity was determined in Human progesterone receptor(hPR) of CV-1 cells in cotransfection assay.; format: functional, cell-based
[6] = molecular target: T3, Glucocorticoid receptor (Homo sapiens, UniProt P04150); assay: Agonist activity against Human glucocorticoid receptor(hGR) expressed in CV-1 cells; format: functional, cell-based
T3 sequence (P04150 whole entry): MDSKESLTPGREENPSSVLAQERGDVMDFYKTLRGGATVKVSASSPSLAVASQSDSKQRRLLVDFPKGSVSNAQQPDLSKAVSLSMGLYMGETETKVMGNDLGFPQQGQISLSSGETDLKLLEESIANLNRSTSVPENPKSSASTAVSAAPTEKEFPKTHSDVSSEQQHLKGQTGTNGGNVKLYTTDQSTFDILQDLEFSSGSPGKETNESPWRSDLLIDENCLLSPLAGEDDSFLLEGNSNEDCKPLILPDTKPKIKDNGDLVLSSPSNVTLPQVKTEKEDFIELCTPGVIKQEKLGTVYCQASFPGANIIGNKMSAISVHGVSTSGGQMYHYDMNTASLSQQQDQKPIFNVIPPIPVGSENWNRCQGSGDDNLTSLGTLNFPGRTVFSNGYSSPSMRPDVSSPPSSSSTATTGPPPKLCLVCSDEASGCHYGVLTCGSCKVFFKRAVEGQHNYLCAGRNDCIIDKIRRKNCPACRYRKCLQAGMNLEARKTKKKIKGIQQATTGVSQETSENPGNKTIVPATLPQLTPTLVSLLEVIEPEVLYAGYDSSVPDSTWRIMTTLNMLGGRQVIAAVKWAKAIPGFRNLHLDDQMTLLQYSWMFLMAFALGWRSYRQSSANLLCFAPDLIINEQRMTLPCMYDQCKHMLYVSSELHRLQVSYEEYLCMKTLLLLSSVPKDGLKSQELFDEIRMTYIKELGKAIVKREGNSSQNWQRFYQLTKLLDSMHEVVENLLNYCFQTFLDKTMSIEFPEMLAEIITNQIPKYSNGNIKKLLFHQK

[7] = molecular target: T4, Mineralocorticoid receptor (Homo sapiens, UniProt P08235); assay: Antagonistic activity was determined in Human mineralocorticoid receptor(hMR) of CV-1 cells in cotransfection assay.; format: functional, cell-based
T4 sequence (P08235 whole entry): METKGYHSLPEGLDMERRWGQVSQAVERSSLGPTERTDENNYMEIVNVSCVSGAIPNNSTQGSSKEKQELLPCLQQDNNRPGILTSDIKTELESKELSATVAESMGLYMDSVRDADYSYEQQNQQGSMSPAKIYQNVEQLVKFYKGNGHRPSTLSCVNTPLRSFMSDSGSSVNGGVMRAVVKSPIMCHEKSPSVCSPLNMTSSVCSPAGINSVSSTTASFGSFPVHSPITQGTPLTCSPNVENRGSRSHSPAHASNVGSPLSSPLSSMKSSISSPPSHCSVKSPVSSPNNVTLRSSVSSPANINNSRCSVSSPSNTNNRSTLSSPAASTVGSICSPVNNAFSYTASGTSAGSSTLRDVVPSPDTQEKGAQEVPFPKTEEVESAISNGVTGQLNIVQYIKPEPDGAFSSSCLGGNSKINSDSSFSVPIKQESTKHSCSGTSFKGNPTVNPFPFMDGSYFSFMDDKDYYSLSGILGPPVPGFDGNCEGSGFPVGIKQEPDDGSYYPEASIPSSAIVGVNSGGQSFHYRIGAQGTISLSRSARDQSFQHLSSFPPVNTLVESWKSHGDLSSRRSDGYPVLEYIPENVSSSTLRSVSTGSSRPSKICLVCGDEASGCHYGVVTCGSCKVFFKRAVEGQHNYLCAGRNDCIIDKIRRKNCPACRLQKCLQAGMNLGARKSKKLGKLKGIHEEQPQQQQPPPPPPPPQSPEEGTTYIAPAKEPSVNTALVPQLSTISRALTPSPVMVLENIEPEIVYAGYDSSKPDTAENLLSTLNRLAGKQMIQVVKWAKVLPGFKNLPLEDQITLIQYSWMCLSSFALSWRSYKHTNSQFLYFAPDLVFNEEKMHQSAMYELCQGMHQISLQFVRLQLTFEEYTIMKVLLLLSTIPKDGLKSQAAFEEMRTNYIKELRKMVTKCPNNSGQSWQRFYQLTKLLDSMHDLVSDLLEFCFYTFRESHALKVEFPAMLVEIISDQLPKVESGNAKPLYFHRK

[8] = molecular target: T3, Glucocorticoid receptor
[9] = molecular target: T5, Androgen receptor (Homo sapiens, UniProt P10275)
T5 sequence (P10275 whole entry): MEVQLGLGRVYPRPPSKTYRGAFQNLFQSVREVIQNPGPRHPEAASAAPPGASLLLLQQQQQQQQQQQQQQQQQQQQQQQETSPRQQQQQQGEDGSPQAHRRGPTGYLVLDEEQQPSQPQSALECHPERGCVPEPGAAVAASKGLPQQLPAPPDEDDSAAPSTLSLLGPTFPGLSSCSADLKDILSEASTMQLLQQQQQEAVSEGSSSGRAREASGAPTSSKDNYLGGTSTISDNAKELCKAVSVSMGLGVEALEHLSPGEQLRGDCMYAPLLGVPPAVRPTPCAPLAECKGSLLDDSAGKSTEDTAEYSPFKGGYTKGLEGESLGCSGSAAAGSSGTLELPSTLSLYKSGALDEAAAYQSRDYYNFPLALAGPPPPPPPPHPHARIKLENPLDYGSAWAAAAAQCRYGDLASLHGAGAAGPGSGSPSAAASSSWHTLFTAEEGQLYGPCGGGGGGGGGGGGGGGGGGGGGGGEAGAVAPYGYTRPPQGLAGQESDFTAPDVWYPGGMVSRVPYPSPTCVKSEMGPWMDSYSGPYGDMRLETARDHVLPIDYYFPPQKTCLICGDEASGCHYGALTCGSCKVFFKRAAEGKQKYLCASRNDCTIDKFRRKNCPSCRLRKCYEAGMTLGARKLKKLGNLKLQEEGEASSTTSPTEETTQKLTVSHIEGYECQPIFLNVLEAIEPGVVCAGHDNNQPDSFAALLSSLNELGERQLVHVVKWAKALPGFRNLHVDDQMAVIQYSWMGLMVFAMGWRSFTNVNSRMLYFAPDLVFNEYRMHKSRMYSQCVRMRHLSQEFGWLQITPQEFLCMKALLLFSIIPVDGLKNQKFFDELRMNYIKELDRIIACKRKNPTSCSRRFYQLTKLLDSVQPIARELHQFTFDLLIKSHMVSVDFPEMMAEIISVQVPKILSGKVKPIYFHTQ

[10] = molecular target: T5, Androgen receptor; remark: listed apart in the source
[11] = molecular target: T3, Glucocorticoid receptor; remark: listed apart in the source

Row | Compound | EC50 [1] [nM] | Efficacy [2] [%] | Efficacy [3] [%] | Ki [4] [nM] | IC50 [5] [nM] | EC50 [6] [nM] | IC50 [7] [nM] | Ki [8] [nM] | IC50 [9] [nM] | Ki [10] [nM] | IC50 [11] [nM]
1 | CC1=CC(C)(C)Nc2ccc3c(c21)C(c1ccc(C(F)(F)F)cc1)Oc1ccccc1-3 (stereo unspecified) | 33 | 35 | 49 | 10.8 | 150 |  |  |  |  |  | 
2 | CC1=CC(C)(C)Nc2ccc3c(c21)C(c1ccc(F)c(C(F)(F)F)c1)Oc1ccccc1-3 (stereo unspecified) | 25 | 60 | 56 | 6.8 | 4600 |  |  |  |  |  | 
3 | CC(=O)O[C@]1(C(C)=O)CC[C@H]2[C@@H]3C[C@H](C)C4=CC(=O)CC[C@]4(C)[C@H]3CC[C@@]21C [MEDROXYPROGESTERONE ACETATE] |  |  |  |  |  | 10 | 1200 | 13.2 |  |  | 
4 | CC1=CC(C)(C)Nc2ccc3c(c21)C(c1ccc(Br)nc1)Oc1ccccc1-3 (stereo unspecified) | 3900 | 24 | 86 | 3.9 | 54 |  |  |  |  |  | 
5 | CC1=CC(C)(C)Nc2ccc3c(c21)C(c1cccc(F)c1)Oc1ccccc1-3 (stereo unspecified) | 8 | 48 | 74 | 0.69 | 150 |  |  |  |  |  | 
6 | CC1=CC(C)(C)Nc2ccc3c(c21)C(c1cccc(Br)n1)Oc1ccccc1-3 (stereo unspecified) | 1700 | 21 | 86 | 13.8 | 71 |  |  |  |  |  | 
7 | CC1=CC(C)(C)Nc2ccc3c(c21)C(c1ccc(F)cc1)Oc1ccccc1-3 (stereo unspecified) | 8 | 28 | 77 | 5.3 | 342 |  |  |  |  |  | 
8 | CC1=CC(C)(C)Nc2ccc3c(c21)C(c1cc(F)cc(Br)c1)Oc1ccccc1-3 (stereo unspecified) | 27 | 49 | 65 | 2.4 | 1210 |  |  |  |  |  | 
9 | COc1ccc(C2Oc3ccccc3-c3ccc4c(c32)C(C)=CC(C)(C)N4)cc1 (stereo unspecified) | > 10000 | < 20 | 65 | 13.3 | 105 |  |  |  |  |  | 
10 | CC(=O)c1ccc(C2Oc3ccccc3-c3ccc4c(c32)C(C)=CC(C)(C)N4)cc1 (stereo unspecified) | > 10000 | < 20 | 68 | 8.8 | 132 |  |  |  |  |  | 
11 | CC1=CC(C)(C)Nc2ccc3c(c21)C(c1ccccc1)Oc1ccccc1-3 (stereo unspecified) | 156 |  |  | 3.6 | 290 |  | 354 | 154 | 745 | 1860 | 226

— ChEMBL document CHEMBL1131454 (J Med Chem, 1998)
